Results taken from ChEMBL document CHEMBL1156920, “Structural analogues of schweinfurthin F: probing the steric, electronic, and hydrophobic properties of the D-ring substructure” (Bioorg Med Chem, 2010).

What was measured:
Type in all cases: functional
A549 [1] = test: Growth inhibition of human A549 cells; conditions: for TGI: read-out: pTGI (converted)
DU-145 = test: Growth inhibition of human DU145 cells; conditions: for TGI: read-out: pTGI (converted)
SR = test: Growth inhibition of human SR cells; conditions: for TGI: read-out: pTGI (converted)
[2] = Growth inhibition of human Hs 578T cells
PC-3 = test: Growth inhibition of human PC3 cells; conditions: for CC50: read-out: pLC50 (the source's name) (converted); for TGI: read-out: pTGI (converted)
MDA-MB-231 = test: Growth inhibition of human MDA-MB-231 cells; conditions: for TGI: read-out: pTGI (converted)
K562 = test: Growth inhibition of human K562 cells; conditions: for CC50: read-out: pLC50 (the source's name) (converted); for TGI: read-out: pTGI (converted)
COLO 205 = test: Growth inhibition of human COLO205 cells; conditions: for TGI: read-out: pTGI (converted)
SW-620 = test: Growth inhibition of human SW620 cells
OVCAR-4 = test: Growth inhibition of human OVCAR4 cells; conditions: for CC50: read-out: pLC50 (the source's name) (converted); for TGI: read-out: pTGI (converted)
HCC 2998 = test: Growth inhibition of human HCC2998 cells; conditions: for TGI: read-out: pTGI (converted)
A498 = test: Growth inhibition of human A498 cells; conditions: for TGI: read-out: pTGI (converted)
U-251 = test: Growth inhibition of human U251 cells; conditions: for TGI: read-out: pTGI (converted)
UACC-62 = test: Growth inhibition of human UACC62 cells; conditions: for CC50: read-out: pLC50 (the source's name) (converted); for TGI: read-out: pTGI (converted)
OVCAR-3 = test: Growth inhibition of human OVCAR-3 cells; conditions: for TGI: read-out: pTGI (converted)
IGROV-1 = test: Growth inhibition of human IGROV1 cells; conditions: for TGI: read-out: pTGI (converted)
HT-29 = test: Growth inhibition of human HT-29 cells; conditions: for TGI: read-out: pTGI (converted)
NCI-H460 = test: Growth inhibition of human NCI-H460 cells; conditions: for TGI: read-out: pTGI (converted)
OVCAR-5 = test: Growth inhibition of human OVCAR5 cells; conditions: for TGI: read-out: pTGI (converted)
A549 [3] = test: Selectivity index, ratio of EC50 for human A549 cells to EC50 for SF295 cells
Summary of the method: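 SF-295 cells were kept in RPMI 1640 and A549 in F-12, each with 10% FBS, pen-strep, amphotericin B and L-glutamine, at 37 °C and 5% CO2. Cells at 60% confluency were dosed for 44 h, then given 0.06 mg/mL MTT for 4 h (SF-295 in phenol-red-free RPMI). Acid/Triton/isopropanol stop was added overnight at 37 °C, and OD read at 540/650 nm. EC50 ratio is A549 over SF-295.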

SK-MEL-28 = test: Growth inhibition of human SK-MEL-28 cells
OVCAR-8 = test: Growth inhibition of human OVCAR8 cells
[4] = read-out: pLC50 (the source's name) (converted)

COc1cc(/C=C/c2cc(O)c(CCC(C)C)c(O)c2)cc2c1O[C@]1(C)CC[C@@H](O)C(C)(C)[C@H]1C2
GI50 (A549 [1]): 0.166 µM
LC50 (50% lethal concentration) (A549 [1]): > 100 µM
TGI (A549 [1]): 17.4 µM
GI50 (DU-145): 0.24 µM
LC50 (DU-145): 37.2 µM
TGI (DU-145): 14.1 µM
GI50 (SR): 0.0891 µM
LC50 (SR): > 100 µM
TGI (SR): 10.5 µM
GI50 [2]: 0.0309 µM
CC50 [2, 4]: > 100 µM
TGI ([2]; read-out: pTGI (converted)): 0.166 µM
GI50 (PC-3): 0.178 µM
CC50 (PC-3): > 100 µM
TGI (PC-3): 32.4 µM
GI50 (MDA-MB-231): 1.74 µM
LC50 (MDA-MB-231): 39.8 µM
TGI (MDA-MB-231): 11 µM
GI50 (K562): 1.17 µM
CC50 (K562): > 100 µM
TGI (K562): > 100 µM
GI50 (COLO 205): 0.891 µM
LC50 (COLO 205): > 100 µM
TGI (COLO 205): 12.3 µM
GI50 (SW-620): 0.214 µM
CC50 (SW-620; [4]): 14.8 µM
TGI (SW-620; read-out: pTGI (converted)): 2.34 µM
GI50 (OVCAR-4): 1.41 µM
CC50 (OVCAR-4): > 100 µM
TGI (OVCAR-4): 38 µM
GI50 (HCC 2998): 0.794 µM
LC50 (HCC 2998): 38 µM
TGI (HCC 2998): 10.5 µM
GI50 (A498): 0.158 µM
LC50 (A498): 36.3 µM
TGI (A498): 6.31 µM
GI50 (U-251): 0.0631 µM
LC50 (U-251): 37.2 µM
TGI (U-251): 12.9 µM
GI50 (UACC-62): 0.195 µM
CC50 (UACC-62): 32.4 µM
TGI (UACC-62): 7.08 µM
GI50 (OVCAR-3): 0.417 µM
LC50 (50% lethal concentration) (OVCAR-3): 56.2 µM
TGI (OVCAR-3): 14.1 µM
GI50 (IGROV-1): 0.513 µM
LC50 (IGROV-1): > 100 µM
TGI (IGROV-1): 46.8 µM
GI50 (HT-29): 0.813 µM
LC50 (50% lethal concentration) (HT-29): 97.7 µM
TGI (HT-29): 4.47 µM
GI50 (NCI-H460): 0.0661 µM
LC50 (NCI-H460): 51.3 µM
TGI (NCI-H460): 1.78 µM
GI50 (OVCAR-5): 10.7 µM
LC50 (lethal concentration, 50% cell kill) (OVCAR-5): 69.2 µM
TGI (OVCAR-5): 26.9 µM
Ratio EC50 (A549 [3]): 10
GI50 (SK-MEL-28): 0.123 µM
CC50 (SK-MEL-28; [4]): 37.2 µM
TGI (SK-MEL-28; read-out: pTGI (converted)): 11.2 µM

COc1cc(CCc2cc(O)c(C/C=C(\C)CC/C=C(\C)CO)c(O)c2)cc2c1O[C@]1(C)CC[C@@H](O)C(C)(C)[C@H]1C2
GI50 (A549 [1]): 4.9 µM
LC50 (50% lethal concentration) (A549 [1]): > 100 µM
TGI (A549 [1]): 95.5 µM
GI50 (DU-145): 6.46 µM
LC50 (DU-145): > 100 µM
TGI (DU-145): 28.2 µM
GI50 (SR): 2.09 µM
LC50 (SR): 66.1 µM
TGI (SR): 7.59 µM
GI50 (OVCAR-8): 8.32 µM
CC50 (OVCAR-8; [4]): > 100 µM
TGI (OVCAR-8; read-out: pTGI (converted)): 64.6 µM
GI50 (PC-3): 5.5 µM
CC50 (PC-3): > 100 µM
TGI (PC-3): 77.6 µM
GI50 (MDA-MB-231): 8.13 µM
LC50 (MDA-MB-231): > 100 µM
TGI (MDA-MB-231): 38 µM
GI50 (K562): 3.09 µM
CC50 (K562): 64.6 µM
TGI (K562): 12.9 µM
GI50 (COLO 205): 10.7 µM
LC50 (COLO 205): 67.6 µM
TGI (COLO 205): 26.9 µM
GI50 (OVCAR-4): 11.5 µM
CC50 (OVCAR-4): > 100 µM
TGI (OVCAR-4): 45.7 µM
GI50 (HCC 2998): 6.17 µM
TGI (HCC 2998): 25.1 µM
GI50 (A498): 7.59 µM
LC50 (A498): > 100 µM
TGI (A498): 61.7 µM
GI50 (U-251): 3.02 µM
LC50 (U-251): 58.9 µM
TGI (U-251): 18.6 µM
GI50 (UACC-62): 4.79 µM
CC50 (UACC-62): 81.3 µM
TGI (UACC-62): 20.9 µM
GI50 (OVCAR-3): 11.5 µM
LC50 (50% lethal concentration) (OVCAR-3): > 100 µM
TGI (OVCAR-3): 33.1 µM
GI50 (IGROV-1): 4.9 µM
LC50 (IGROV-1): > 100 µM
TGI (IGROV-1): 26.3 µM
GI50 (HT-29): 7.94 µM
LC50 (50% lethal concentration) (HT-29): 87.1 µM
TGI (HT-29): 26.3 µM
GI50 (NCI-H460): 3.31 µM
LC50 (NCI-H460): 38.9 µM
TGI (NCI-H460): 10.7 µM
GI50 (OVCAR-5): 20.9 µM
LC50 (lethal concentration, 50% cell kill) (OVCAR-5): > 100 µM
TGI (OVCAR-5): 66.1 µM
